Test system: MS2 coat protein
Test: apparent Kd, MS2 coat protein; higher = weaker binding; RNA-MaP array; FMN 200 µM where present
Procedure, shortened: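 The titrant was SNAP-549-labelled MS2 coat protein, run from 0.7 or 1.5 nM in doubling steps to 3 µM. It was applied to designs transcribed by stalled E. coli RNA polymerase on Illumina sequencing-chip clusters, without ligand first and then with constant ligand, in 100 mM Tris-HCl pH 7.5, 80 mM KCl, 4 mM MgCl2, BSA, DTT, yeast tRNA and Tween-20. The apparent Kd is the median of filtered per-cluster binding-curve fits, with green signal normalised to red-channel RNA signal and control-cluster median Fmax.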

[1] = designed as: ON switch for flavin mononucleotide, no ligand
[2] = ligand present: flavin mononucleotide, designed as: ON switch for flavin mononucleotide
[3] = designed as: OFF switch for flavin mononucleotide, no ligand
[4] = ligand present: flavin mononucleotide, designed as: OFF switch for flavin mononucleotide

| Sequence | apparent Kd [1] [nM] | apparent Kd [2] [nM] | apparent Kd [3] [nM] | apparent Kd [4] [nM] |
| --- | --- | --- | --- | --- |
| GGUUCCAACACAGGAUAUGCUAUCCUUUGGGUAGCAGAAGGGUGAAAACAUGAGGAUCACCCAUGUGGAACCGGGCGUGAGCCC | 412 | 46.5 |  |  |
| CUAUUUAAUGCCUCAUGUACAUGAGGAUCACCCAUGUUAACUUAGGAUAUAUUUAUAUUGAUAGAGUAGAAGGAAGUACUAUUU |  |  | 25.4 | 27.3 |
| AAAAUGUAAGGAUAUGGCCGGGACCCAGGGUUUGGACCCGGCUAGAAGGUACAUGAGGAUCACCCAUGUAAGAA |  |  | 16.4 | 23 |
| AGUAAGAUGCAGAAGGUGUCAGCUAGUGCUACGACAUGAGGAUCACCCAUGUACUAGGUAGAGUACAAGGAUAUGCAUCUUACA | 23 | 6.15 |  |  |
| GCCGGGUGGGUAGGAUAUGGCUAUGUCUCAUUGCUAGAAGGACCAACUGCUACAUGAGGAUCACCCAUGUCGUAGUGCACCCGG | 138 | 28.9 |  |  |
| UGUAUGGACAGAGGAUAUACAGAUAGGAUCUACUAUCAAACAUUCCUGACAUGAGGAUCACCCAUGUAGAAGGCUGUCCAUACU |  |  | 21.1 | 79.2 |
| CAUUAAUUCAUUAUAUUAAUUUUACAGGAUAUGUAACAUGAGGAUCACCCAUGUAUUCUAGGUUAACAGAAGGGUAUUGCUUGU |  |  | 24.5 | 21.3 |
| GAUUGACAUGAGGAUCACCCAUGUGAGGAUAUCGGCCGGAUCUUGUUAGCUUCCAUCGCGAGAAGGCACAUAGG |  |  | 66.1 | 73.5 |
| UCUUGUGUUGAGGAUAUGCGCCGGCUCGCUGGCGCAGAAGGCGGCACAUGAGGAUCACCCAUGUCAGUUCGCGA |  |  | 502 | 60.8 |
| UGUCGGAGCAGAGGAUAUUACAUGAGGAUCACCCAUGUAUGAACCAAUAGCUGGAAACAGCAAUGUAAGAAGGCUGCUCCGAAA |  |  | 12.3 | 176 |
| GGACCACAUCAGGAUAUGACUAGCUUCGGCUAGUCAGAAGGGAUGACAUGAGGAUCACCCAUGUGAUCAGGUCC |  |  | 77.5 | 127 |
| GGACACCGAUCAGGAUAUACACGGCAUUCCAGAAACAUGAGGAUCACCCAUGUAGAAGGGAUCUGCGUCCUAAACAUAUCCAUU |  |  | 5.12 | 9.28 |
| GGAGCUACAACCGACGGAUAGAUGCAGGAUAUGCUCACAUGAGGAUCACCCAUGUGCUGAAACUGGCAGAAGGGUAUCACCGCC | 7.83 | 4.59 |  |  |
| GAAUUCGCAUGAGGAUAUGCACUCAUUUCAUGUGCAGAAGGUAUAUCAUUAGACAUGAGGAUCACCCAUGUAUUGGUCAUUAAC | 15.2 | 14 |  |  |
| AUUUAUGGCCAGAAGGACAUGAGGAUCACCCAUGUAGGAUAUGGACGAUUUUGCUCGGCGGUUUUUUUAGGAAGCACCGGUGGU | 12.4 | 7.14 |  |  |
| GGCCCACAAGGAUAUACAUGAGGAUCACCCAUGUAAAUCUCAGGUAGUAUGUGGGUGUGUAGAAGGUGUUAGCC |  |  | 15.2 | 14.4 |
| UAUAAGUCUCAUGUAACAUGAGGAUCACCCAUGUCAUAUUGUAGAAGGAUGAUAAUAUGUAUAUCAUAGGAUAUACUAUAUGUU |  |  | 20.9 | 19.6 |
| CCACUCGAGCAGAAGGCAAUGAGGGUUAUACAUUGAGGAUAUGCUACGUAUGUGGUACAUGAGGAUCACCCAUGUAGCCUAUCU | 389 | 21.3 |  |  |
| ACGUGACGGAGCGCGAGUGGACGGAGAAGGCAGACAUGAGGAUCACCCAUGUGAGCCUGCUAUUCUGAGGAUAUCCGUCCGCAC |  |  | 32.5 | 203 |
| GCCGGGUAGGCAGGAUAUCCUCGCGCAAACACAUGAGGAUCACCCAUGUACACAAAACGUGAUAUGGAGAAGGGCCGACCCACG | 24.2 | 5.66 |  |  |
| AAAAACCGAGGAUAUACAUGAGGAUCACCCAUGUCAAAAAAAAAAAAAAAAAAAAAAGGUAGAAGGCGGAAAAA |  |  | 64.3 | 57.9 |

| Sequence | apparent Kd [1] [nM] | apparent Kd [2] [nM] | apparent Kd [3] [nM] | apparent Kd [4] [nM] |
| --- | --- | --- | --- | --- |
| GCUAAGCGAAUCAAGAUGGAUAGAACAUGAGGAUCACCCAUGUAGGAUAUGCUACACAAAGUGUAGCAGAAGGACAAGCUUAGC |  |  | 19.9 | 33.5 |
| CAAAGGGAAGGAUAUACAUCAGGCGACCUGGUGGGCACCUAACAUGAGGAUCACCCAUGUAGAAGGUCCAGGGA |  |  | 22.4 | 14.9 |
| GUUGCUUUCCGAGGAUAUUCUGGGCGUGGUUAUACAUGAGGAUCACCCAUGUGGCGGUUGCCUAGGGAGAAGGCGGGCUGCUUC | 20.3 | 17.9 |  |  |
| AAUAAUAAGGAGGAUAUCGUAUCGGAAACGAUACGAGAAGGUCUAACAUGAGGAUCACCCAUGUUCCUCAAAUA |  |  | 38.1 | 54.3 |
| CCUAAACAUGAGGAUCACCCAUGUGAGGAUAUGAUGCGAAUAAAGAAAGAAGAAAGCAUCAGAAGGCACAUAGG |  |  | 173 | 270 |
| UGUCGGAUGUAGAAGGGUAGUACAUGAGGAUCACCCAUGUUAACAUGGAAUACAGGAUAUGCGUAUAGUUUUUAUUAAAUUAUA |  |  | 108 | 44.3 |
| AGCCACAGAGGAUAUACAUACAUCCAGUGGUAAAGAAUACUACAUGAGGAUCACCCAUGUAGAAGGCUGUGGCA |  |  | 25.3 | 145 |
| UUCAUGUGAGGAUAUGCGGCGUCAGGUGGGCCUGUCGCUGAGCAGAAGGCACAUGAGGAUCACCCAUGUGCUCC |  |  | 31.7 | 62.5 |
| ACAAAUUACUACCAGACAUGAGGAUCACCCAUGUCUCCACCCAGAAGGGCGACUCUGAGCACAGCGCAGGAUAUGGGUGUUCCA | 59.8 | 13.5 |  |  |
| GCUAGUAUUGCAGGAUAUUGUGAAUAAUUAUUUCAAGAAGGGCAUAACAUGAGGAUCACCCAUGUCUUCCUUUUGAAUACUAGC |  |  | 6.95 | 6.51 |
| GGAUAGGACAGAGGAUAUACGUGCUAGAGAUACUAGCAAAAUUUCCUCACAUGAGGAUCACCCAUGUAGAAGGCUGUCCUCUCG |  |  | 18 | 409 |
| AAUAAGGUCACAGGAUAUACUACAUCCAAUGCGGUAGAAGGGUGACACUUACUGUGCAGACAUGAGGAUCACCCAUGUAACCAC | 53 | 10.4 |  |  |
| CAACCACAUGAGGAUCACCCAUGUGAGGAUAUGAUACUAUGUACUUCGGUACAUAGUAUCAGAAGGCACAGGUG |  |  | 82 | 73.4 |
| GGAGCACACAUUAACAUGAGGAUCACCCAUGUCACAAGACAUGAGGAUAUGGAUCCGAAAAGGAUCCAGAAGGCAUGGUGCUCC | 657 | 28 |  |  |
| AAGUCGAGUAAUAAAUAAGAUCUACAUGAGGAUCACCCAUGUAAGGAUAUGCAGUGGAAUACACUGCAGAAGGUACAUCUCGAC |  |  | 14 | 35 |
| GUGACGAUGUAAGGAUAUGCUGAGGAAUACUCAGCAGAAGGUACAUGAGGAUCACCCAUGUAACGUCACAAUAAUAAUAAUAAU |  |  | 13.3 | 24.1 |
| GUAGAACAUGAGGAUCACCCAUGUGAGGGCGCAUGAGGAUAUGUCCGUACCUAGCAUACGAUAGAAGGCAUGGUGC | 38.7 | 27.4 |  |  |
| AGUCGGAGCAGAGGAUAUACAUGAGGAUCACCCAUGUAAAUGAAAGAUAAGCUGGAAACAGCAAUGUAGAAGGCUGCUCCGACA |  |  | 19.2 | 91.6 |
| AGAAACUACGAGAAGGACAUGUGGUCCUUCUAAAACAUGAGGAUCACCCAUGUAGGAUAUCGUAGUUUCAGGAUCGUGAGAUCA |  |  | 35.5 | 7.27 |
| AGCUGUGGCCGAGGAUAUCUAAACCUUCAAACCGAAAUAUAAUCGGACAUGAGGAUCACCCAUGUAGAGAAGGCGGUCUCAGCA |  |  | 13.3 | 28.8 |
| UGUGUUUUUGUGAGGAUAUACUGUUUGUUUUGUUUGUAGAAGGUACAUGAGGAUCACCCAUGUUGUGUUUGGUU |  |  | 37.5 | 29.2 |

From the EternaBench riboswitch data
